We go through five molecules from ChEMBL document CHEMBL5335786, “Bioorthogonal activation of prodrugs, for the potential treatment of breast cancer, using the Staudinger reaction” (RSC Med Chem, 2023).

Data set [1] relates to MCF7. The data set is described as follows: Anticancer activity against Tetra-O-acetyl-azidomannosamine engineered human MCF7 cells incubated for 72 hrs by MTT assay. The data set is classed as functional, cell-based. The settings on record: MCF7, 72 h. Put shortly: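 MCF-7 cells grown in RPMI 1640 with 5% FBS at 37 °C, 5% CO2. Cells were pre-labelled with 50 μM Ac4ManNAz for 72 h, then seeded at 4 × 10⁴ cells per mL. After 24 h they were exposed to prodrug at 0.001–10 μM for 72 h. MTT (0.5 mg mL⁻¹, 4 h) was added, formazan dissolved in DMSO, A570 read. Untreated cells served as control. Triplicates; IC50 from fitted curve; mean ± SEM.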
Background: Tetrazolium assays rely on reduction of a dye to a coloured formazan, in cell work by metabolically active cells.

The nature of data set [2]: Cytotoxicity against Tetra-O-acetyl-azidomannosamine engineered mouse L929 cells incubated for 72 hrs by MTT assay. It counts as toxicity, cell-based. The following applies: L929 cells engineered with Tetra-O-acetyl-azidomannosamine. Put shortly: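 L929 cells grown in DMEM with 10% FBS at 37 °C, 5% CO2. Cells were pre-labelled with 50 μM Ac4ManNAz for 72 h, then seeded at 1 × 10⁵ cells per mL. After 24 h they were exposed to prodrug at 0.001–10 μM for 72 h. MTT (0.5 mg mL⁻¹, 4 h) was added, formazan dissolved in DMSO, A570 read. Untreated cells served as control. Triplicates; IC50 from fitted curve; mean ± SEM.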

A short description of data set [3]: Selectivity index, ratio of IC50 for mouse L929 cells to IC50 for human MCF7 cells. The data set is classed as toxicity. The settings on record: L929 cells and MCF7 cells, read-out: Ratio IC50. An outline of the steps:
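MTT assay on MCF-7 (RPMI, 5% FBS) and L929 (DMEM, 10% FBS) at 37 °C, 5% CO2. Some cells were first given 50 μM azido-sugar for 72 h. Cells were seeded at 4 × 10⁴ or 1 × 10⁵ cells/mL for 24 h, then treated with 0.001–10 μM for 72 h. MTT 0.5 mg/mL, 4 h, DMSO, A570; untreated control; triplicate; IC50 from fitted curves; ratio L929/MCF-7.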

Data set [4] has as its system MCF7. The data set is described as follows: Anticancer activity against human MCF7 cells assessed as cell viability at 50 uM by MTT assay relative to control. It counts as functional. The following applies: read-out: Activity.
Data set [5] concerns MCF7. The data set is described as follows: Induction of azide reporter generation in human MCF7 cells at 50 uM incubated for 72 hrs by Western blot analysis. It counts as functional, cell-based. Put shortly:
(§1)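 Cells seeded at 4 × 10⁴ per mL (MCF-7, RPMI/5% FBS) or 1 × 10⁴ per mL (L929, DMEM/10% FBS) and fed azido sugar at 37 °C for 72 h. RIPA lysates were cleared, protein-normalised and reacted with 0.5 μM phosphine-PEG3-biotin for 12 h at RT. 20 μg protein run on 8% SDS-PAGE, transferred to PVDF, blocked in BSA/TBST, probed overnight at 4 °C with streptavidin-HRP, ECL detection.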
For orientation: A reporter such as luciferase makes a cellular process visible.

The subject of data set [6] is L929. Put plainly: Induction of azide reporter generation in mouse L929 cells at 50 uM incubated for 72 hrs by Western blot analysis. It counts as functional, cell-based. An outline of the steps: as §1
The test system of data set [7] is MCF7. Put plainly: Induction of azide reporter generation in human MCF7 cells at 50 uM incubated for 72 hrs by confocal laser microscopy. The data set is classed as functional, cell-based. An outline of the steps: (§2)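 Cells seeded at 4 × 10⁴ per mL (MCF-7) or 1 × 10⁴ per mL (L929) in glass-bottom dishes and kept with azido sugar at 37 °C for 72 h. Washed cells were labelled with 20 μM DBCO-Cy5 for 1 h at 37 °C, formaldehyde-fixed and DAPI-mounted. Confocal imaging; mean fluorescence intensity quantified; mean ± SEM, n = 3.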

In data set [8] the test system is L929. The data set is described as follows: Induction of azide reporter generation in mouse L929 cells at 50 uM incubated for 72 hrs by confocal laser microscopy. It counts as functional, cell-based. An outline of the steps:
as §2

Active and inactive are the calls of the source. No cut-off for these calls is given here.

For the molecule `COc1cccc2c1C(=O)c1c(O)c3c(c(O)c1C2=O)C[C@@](O)(C(=O)CO)C[C@@H]3OC1C[C@@H](NC(=O)c2ccccc2P(c2ccccc2)c2ccccc2)[C@@H](O)[C@@H](C)O1` (some centres undefined), 0.2 µM corresponded to half-maximal inhibition in the data set on MCF7 [1] (IC50). In addition, in data set [2], the IC50 (in general, the concentration that gives 50% inhibition) at 72 h was found to be 7.7 µM. Further, the selectivity ratio in data set [3] came out at 2.

`CC(=O)N[C@H]1[C@H]([C@H](O)[C@H](O)CN=[N+]=[N-])OC(O)(C(=O)O)C[C@@H]1O` (single isomer, unassigned): the viability at 50 µM in the data set on MCF7 [4] amounted to 100%. Moreover, the outcome with MCF7 [5] and in the data set with MCF7 [7] was Active. Besides, the outcome in the data set with L929 [6] and with L929 [8] was inactive.

For `CC(=O)OC[C@H]1OC(OC(C)=O)[C@@H](NC(=O)CN=[N+]=[N-])[C@@H](OC(C)=O)[C@@H]1OC(C)=O` (some centres undefined), the viability at 50 µM in the data set on MCF7 [4] came out at 100%. In addition, the result with MCF7 [5], in the data set on L929 [6], in the data set on MCF7 [7] and with L929 [8] was Active.

As to `O=C(Nc1ccc(N(CCCl)CCCl)cc1)c1ccccc1P(c1ccccc1)c1ccccc1`, in data set [3], the selectivity ratio is 2.

`CC(=O)N[C@H]1[C@H]([C@H](OC(C)=O)[C@@H](CN=[N+]=[N-])OC(C)=O)O[C@@](OC(C)=O)(C(=O)O)C[C@@H]1OC(C)=O`: the viability at 50 µM in the data set on MCF7 [4] was 100%. Moreover, the result in the data set on MCF7 [5] and in the data set on MCF7 [7] was Active. Further, the result in the data set on L929 [6] and in the data set on L929 [8] was inactive.
